Measurements published in ChEMBL document CHEMBL2010700, “The discovery of aminopyrazines as novel, potent Na(v)1.7 antagonists: hit-to-lead identification and SAR” (Bioorg Med Chem Lett, 2012).
Values after ≈ are worked out from the molar mass of the structure shown.

Tests used:
[1] = Solubility of the compound in simulated intestinal fluid; assay type: physicochemical
[2] = Solubility of the compound in phosphate buffered saline at pH 7.4; assay type: physicochemical
[3] = Solubility of the compound in 0.01 N HCl; assay type: physicochemical
[4] = Volume of distribution at steady state in Sprague-Dawley rat at 0.5 mg/kg, iv; assay type: ADME, organism-based; set-up: dose 0.5 mg/kg, route intravenous; conditions: in vivo, read-out: Vdss
[5] = Oral bioavailability in Sprague-Dawley rat at 2 mg/kg; assay type: ADME, organism-based; conditions: in vivo
Summary of the method: (§1)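 Male Sprague-Dawley rats given 2.0 mpk orally in 10 mL/kg of 30% hydroxypropyl-β-cyclodextrin adjusted to pH 2.2 with methanesulfonic acid.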

[6] = AUC (infinity) in Sprague-Dawley rat at 2 mg/kg, po; assay type: ADME, organism-based; set-up: dose 2 mg/kg, route oral, time infinity; conditions: plasma; summary of the method: as §1
[7] = Cmax in Sprague-Dawley rat at 2 mg/kg, po; assay type: ADME, organism-based; set-up: dose 2 mg/kg, route oral; conditions: in vivo; summary of the method: as §1
[8] = test system: Plasma; experiment: Drug metabolism in rat plasma assessed as formation of mono-oxidized product at 10 uM after 3 hrs; assay type: ADME, cell-free

Row | Compound | solubility [1] | solubility [2] | solubility [3] | Vd [4] | bioavailability [5] | AUC(0-inf) [6] | Cmax [7] | Drug metabolism [8]
1 | Nc1cncc(Nc2ccc(Oc3ccc(OC(F)(F)F)cc3)cc2)n1 | 109 µg/mL (≈ 301 µM) | 1 µg/mL (≈ 2.76 µM) | 7 µg/mL (≈ 19.3 µM) | 2.1 L/kg | 13% | 0.76 µM·h | 220 nM | 
2 | Nc1ncnc(Nc2ccc(Oc3ccc(Cl)cc3)cc2)n1 | 7 µg/mL (≈ 22.3 µM) | 1 µg/mL (≈ 3.19 µM) | 6 µg/mL (≈ 19.1 µM) |  |  |  |  | Active
